Data taken from ChEMBL document CHEMBL1122273, “5-sulfamoylorthanilic acids, a sulfonamide series with salidiuretic activity” (J Med Chem, 1983).

Key:
Canis familiaris [1] = test: Saluretic activity in the dog measured as concentration of Na+ in urinary excretion (2 animals/dose) at (dose 0.025 mg/Kg, perorally); assay type: functional, Canis lupus familiaris, Urine
Outline: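 Male beagles trained to rest on a table and to accept stomach tube and catheter. Food withdrawn 24 h before, tap water ad libitum. Bladder emptied by catheter, then 20 mL/kg tap water by stomach tube. Catheterized hourly up to 8 h with 4 mL/kg water orally each time; first 2 h urine served as control. Oral dosing after second catheterization. Pooled 1–6 h urine; Na⁺/K⁺ by flame photometry, Cl⁻ argentometrically.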

Canis familiaris [2] = test: Saluretic activity in the dog measured as concentration of Cl - in urinary excretion (2 animals/dose) at (dose 0.025 mg/Kg, perorally); assay type: functional, Canis lupus familiaris, Urine
Outline: (§1)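 Male beagles trained to the procedures, food withdrawn 24 h before, tap water ad libitum. Bladder emptied by catheter, then 20 mL/kg tap water by stomach tube, plus 4 mL/kg orally at each hourly catheterization up to 8 h. The first 2 h of urine served as control. Compound given orally after the second catheterization. Urine from 1–6 h post-dose pooled; Na⁺ and K⁺ by flame photometry, Cl⁻ argentometrically, in mequiv/kg.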

Canis familiaris [3] = test: sodium excretion collected at 7-24 hr time after oral administration in dog (four animals per dose) dosed at 0.39 mg/kg.; assay type: functional, Canis lupus familiaris
Outline: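 Trained male beagles, food withdrawn 24 h beforehand with tap water ad libitum. Bladder emptied by catheter, then 20 mL/kg tap water by stomach tube. Catheterized hourly (up to 8 h) with 4 mL/kg water orally each time. First 2 h of urine served as control. Compound given orally after second catheterization. Na⁺ measured flame-photometrically, in mequiv/kg.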

Canis familiaris [4] = test: Urinary excretion collected at 1-6 hr time after oral administration in dog (four animals per dose) dosed at 0.39 mg/kg.; assay type: functional, Canis lupus familiaris, Urine
Outline: (§2)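 Trained male beagles, four per dose, fasted 24 h with tap water ad libitum. After bladder emptying, given 20 mL/kg tap water by stomach tube, then 4 mL/kg at each hourly catheterization; 2 h control collection, then oral dosing. Urine volume and Na⁺ (flame photometry) reported for 1–6, 7–24 and 1–24 h post-dose periods.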

Canis familiaris [5] = test: Saluretic activity in the dog measured as concentration of Cl - in urinary excretion (2 animals/dose) at (dose 12.5 mg/Kg, perorally); assay type: functional, Canis lupus familiaris, Urine; outline: as §1
Canis familiaris [6] = test: Urinary excretion collected at 1-24 hr time after oral administration in dog (four animals per dose) at dose 1.56 mg/kg.; assay type: functional, Canis lupus familiaris, Urine; outline: as §2
Canis familiaris [7] = test: Urinary excretion collected at 1-6 hr time after oral administration in dog (four animals per dose) at dose 1.56 mg/kg.; assay type: functional, Canis lupus familiaris, Urine; outline: as §2
Canis familiaris [8] = test: Urinary excretion collected at 7-24 hr time after oral administration in dog (four animals per dose) at dose 1.56 mg/kg.; assay type: functional, Canis lupus familiaris, Urine; outline: as §2
[9] = It is the ratio, measured as saluretic activity in the dog as concentration of Cl- in urinary excretion (dose 12.5 mg/kg, p.o.) to that of (Na+)+(K+); assay type: functional, Urine; conditions: route oral
Outline: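 Trained male beagles, fasted 24 h with tap water ad libitum. Bladder emptied by catheter, then 20 mL/kg tap water by stomach tube, with 4 mL/kg water at each hourly catheterization up to 8 h. The first 2 h of urine served as control. Oral dosing came after the second catheterization, and 1–6 h urine was pooled. Na⁺ and K⁺ were measured by flame photometry, Cl⁻ argentometrically, in mequiv/kg.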

Row | Compound | Saluretic activity (Canis familiaris [1]) [m equiv 6hr-1 kg-1] | Saldiuretic activity (Canis familiaris [2]) [mequiv kg-1 6hr-1] | Na+ excretion (Canis familiaris [3]) [mequiv kg-1] | Urinary excretion (Canis familiaris [4]) [mL/kg] | Saldiuretic activity (Canis familiaris [5]) [m equiv 6hr-1 kg-1] | Urinary excretion (Canis familiaris [6]) [mL/kg] | Urinary excretion (Canis familiaris [7]) [mL/kg] | Urinary excretion (Canis familiaris [8]) [mL/kg] | Ratio [9]
1 | CN(c1ccccc1)c1cc(NCc2ccco2)c(S(=O)(=O)[O-])cc1S(N)(=O)=O.[Na+] | 0.45 | 0.75 | 0.55 | 75.3 |  |  |  |  | 
2 | NS(=O)(=O)c1cc(S(=O)(=O)[O-])c(NCc2ccco2)cc1Oc1ccccc1.[Na+] |  |  |  |  | 7.13 | 78.9 | 61.1 | 12.3 | 0.95
